CASP6 VEID inh = human caspase-6 inhibitors, primary screen, biochemical, VEID-R110 fluorescence, single point, set 2; AID 686996, 2013; purified caspase-6, Z-VEID-R110 cleavage fluorescence; actives 0.53% (n = 350,000); inhibition, % at 12.5 µM;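 active = mean inhibition across replicates at least about 35%, with every replicate also reaching that limit, limit read from the data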;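 also: 0% = median of neutral control wells and 100% = no fluorescence left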
Target sequence (P55212 24-179 limits assumed): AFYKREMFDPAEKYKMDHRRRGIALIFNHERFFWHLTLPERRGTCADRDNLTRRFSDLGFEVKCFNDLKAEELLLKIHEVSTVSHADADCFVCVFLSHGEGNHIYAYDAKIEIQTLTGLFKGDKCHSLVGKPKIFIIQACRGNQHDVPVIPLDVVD
Target sequence (P55212 194-293 limits assumed): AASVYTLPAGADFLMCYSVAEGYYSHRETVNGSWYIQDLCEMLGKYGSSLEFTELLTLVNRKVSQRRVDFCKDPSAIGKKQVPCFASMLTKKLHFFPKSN
ARFGAP1 inh = inhibitors of rat ARFGAP1 GAP activity, primary screen, biochemical, fluorescence polarization, GDP tracer | ADP-ribosylation factor GTPase-activating protein 1 (Rattus norvegicus), Q62848 | Arfgap1-stimulated ARF1 GTP hydrolysis, GDP FP detection | inhibition, % at 16.5 µM | actives 0.26% (n = 360,000) | AID 651572, 2012;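 active = inhibition above a per-plate limit, mean inhibition of low control wells plus 3 SD, cut at about 25% in these data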;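 also: 0% = DMSO wells with enzyme and 100% = wells lacking Arfgap1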
Target sequence (Q62848 1-136 limits assumed): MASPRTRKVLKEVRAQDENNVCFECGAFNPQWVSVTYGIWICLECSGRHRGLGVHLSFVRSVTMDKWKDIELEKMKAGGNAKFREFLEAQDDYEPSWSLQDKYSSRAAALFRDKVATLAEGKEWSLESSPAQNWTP
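Material: rat Arfgap1 GAP domain (His6, aa 1-136), purified enzyme. Also added: human ARF1(Δ1-17)-GTP substrate. Compound dosing: 16.5 µM single point, 1.26% DMSO. Timing: enzyme reaction 120 min at 25 °C after 20 min preincubation. Signal: GDP detection by fluorescence polarization. Read-out basis: percent inhibition of GAP-stimulated GDP formation, scaled between DMSO and no-Arfgap1 medians.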
TDP2 inh = human TDP2 enzyme inhibitors, primary screen, biochemical, epi absorbance, recombinant enzyme | T5PNP hydrolysis, p-nitrophenol absorbance 415 nm | inhibition, % at 12.8 µM | actives 0.34% (n = 370,000);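 active = inhibition above the mean of all tested compounds plus 3 SD, set per campaign, cut at about 25% in these data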;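 also: 0% = DMSO with enzyme and 100% = buffer with substrate but no TDP2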
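test system = human TDP2 enzyme | input = TDP2 enzyme at 120 nM final | medium = 50 mM Tris-HCl pH 7.5 with Mg2+, KCl, DTT, BSA | also added = T5PNP substrate, 5 mM | times = 2 h at 37 °C | technique = epi absorbance | benchmarks = high control without enzyme, low control DMSO plus TDP2 | replication = each compound tested once, singlicate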
ASAP1 GAP inh = inhibitors of human ASAP1 ArfGAP activity, primary screen, biochemical, fluorescence polarization; AID 624377, 2012; inhibition, % at 16.5 µM; ASAP1-stimulated ARF1 GTP hydrolysis, GDP FP detection; actives 0.19% (n = 360,000); in the data active = inhibition above about 25%;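 also: 0% = vehicle with enzyme and substrate and 100% = no enzyme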
LEDGF integ inh = blockers of LEDGF/p75-dependent integrase strand transfer – biochemical, TR-FRET, high throughput, primary screen | actives 0.64% (n = 370,000) | HIV-1 integrase (with human LEDGF/p75) | inhibition, % at 3.7 µM | TR-FRET IN-LEDGF/p75 DNA integration, Eu/Cy5;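 active = inhibition above the screen-wide mean plus 3 SD, cut at about 13% in these data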;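 also: signal is the Cy5 over europium emission ratio at 671 and 618 nm; 0% = plate median of compound wells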
* marks the source's active call; other numbers are inactive results. A selection: hits, their analogues and other compounds. The true share with any hit is near 1.3%.

Results for CCc1cc(=O)oc2cc(OCC(=O)O)c(Cl)cc12 ?
ARFGAP1 inh: 0; TDP2 inh: 0; ASAP1 GAP inh: -1; LEDGF integ inh: -2

How did COc1cc(-n2nc(C)c3c2OC(N)=C(C#N)C3c2ccccc2)c(Cl)c(Br)c1O (stereo unspecified) do in these assays?
ARFGAP1 inh: 5; TDP2 inh: 48*; ASAP1 GAP inh: 15; LEDGF integ inh: 6

What do the screens show for `O=C1C=CC(n2cc(F)c(=O)[nH]c2=O)O1` (stereo unspecified)?
CASP6 VEID inh: 36*; ARFGAP1 inh: 4; TDP2 inh: 10; ASAP1 GAP inh: -9; LEDGF integ inh: 2

How did COc1ccc(-c2nonc2NC(=O)c2oc3ccccc3c2C)cc1OC do in these assays?
CASP6 VEID inh: -3; ARFGAP1 inh: 13; TDP2 inh: 13; ASAP1 GAP inh: 15; LEDGF integ inh: -3

Results for COCC(=O)Nc1nc2n(n1)C(c1ccc(OC)cc1)CC(c1ccc(OC)cc1)N2 (stereo unspecified) ?
ARFGAP1 inh: -5; TDP2 inh: -2; ASAP1 GAP inh: -2; LEDGF integ inh: -1

What do the screens show for `CC(C)=NNc1cc([N+](=O)[O-])cc2c1C(=O)N(C)S2=O` (stereo unspecified)?
CASP6 VEID inh: 40*; ARFGAP1 inh: 8; TDP2 inh: -1; ASAP1 GAP inh: 1; LEDGF integ inh: 1

How did CC#CC#Cc1cccc(=O)o1 do in these assays?
CASP6 VEID inh: 53*; ARFGAP1 inh: 15; TDP2 inh: 9; ASAP1 GAP inh: 8; LEDGF integ inh: 1

How did COc1ccc(NC(=O)COC(=O)c2c3c(nc4ccccc24)CCCC3)cc1 do in these assays?
ARFGAP1 inh: 24; TDP2 inh: 0; ASAP1 GAP inh: -15; LEDGF integ inh: 2

What do the screens show for `CCOC(=O)[C@@H]1[C@H]2COc3cc(OC)ccc3[C@H]2N2C(=O)N(c3cccc(C)c3)C(=O)[C@]12C`?
CASP6 VEID inh: 3; ARFGAP1 inh: 10; TDP2 inh: 3; ASAP1 GAP inh: -3; LEDGF integ inh: -3

What do the screens show for `C/C(=N\NC(=O)CNC(=O)c1ccccc1Br)c1ccco1`?
CASP6 VEID inh: 2; ARFGAP1 inh: 4; TDP2 inh: 4; ASAP1 GAP inh: -4; LEDGF integ inh: 2

How did CCc1ccc(N2CC(C(=O)N(CC)CC(=O)Nc3c(F)cccc3F)CC2=O)cc1 (stereo unspecified) do in these assays?
CASP6 VEID inh: -213; ARFGAP1 inh: 1; TDP2 inh: -4; ASAP1 GAP inh: -9; LEDGF integ inh: 0

What do the screens show for `CN1C(=O)CC(Sc2ccccc2C(=O)O)C1=O` (stereo unspecified)?
CASP6 VEID inh: 35*; ARFGAP1 inh: 2; TDP2 inh: -5; ASAP1 GAP inh: 10; LEDGF integ inh: -8

What do the screens show for `CCOC(=O)c1sc(N2C(=O)C(O)=C(C(=O)c3ccco3)C2c2ccco2)nc1C` (stereo unspecified)?
CASP6 VEID inh: 39*; ARFGAP1 inh: -2; TDP2 inh: 7; ASAP1 GAP inh: -3; LEDGF integ inh: 4

How did COc1cccc(/C=N/Nc2nc(C)cc(=O)[nH]2)c1OC do in these assays?
CASP6 VEID inh: 42*; ARFGAP1 inh: -4; TDP2 inh: -12; ASAP1 GAP inh: 6; LEDGF integ inh: 10

What do the screens show for `O=C(OCC(=O)N1CCCc2ccccc21)c1ccc(Br)o1`?
ARFGAP1 inh: 7; TDP2 inh: 5; ASAP1 GAP inh: 7; LEDGF integ inh: -2

What do the screens show for `CCOC(=O)N1CCN(C(=O)Cn2nc(C)n3nc(-c4ccc(OC)cc4)cc3c2=O)CC1`?
CASP6 VEID inh: 38*; ARFGAP1 inh: 7; TDP2 inh: -2; ASAP1 GAP inh: 2; LEDGF integ inh: -4

How did O=c1ccc2cc3c([nH]c4ccc(Br)cc43)oc-2c1O do in these assays?
ARFGAP1 inh: 13; TDP2 inh: 3; ASAP1 GAP inh: 15; LEDGF integ inh: 66*

Results for Cc1ccc(N2C(=O)c3ccccc3C2C(=O)c2ccc(O)cc2O)cc1 (stereo unspecified) ?
CASP6 VEID inh: 74*; ARFGAP1 inh: -8; TDP2 inh: -5; ASAP1 GAP inh: -26; LEDGF integ inh: 11

Results for O=C(c1cccs1)N1CCN(C(=O)c2cn(-c3ccccc3)nc2-c2ccccc2)CC1 ?
CASP6 VEID inh: -1; ARFGAP1 inh: 8; TDP2 inh: -2; ASAP1 GAP inh: -2; LEDGF integ inh: -3

What do the screens show for `COc1ccc(CCNC(=O)c2ccc(Cl)nc2)cc1`?
CASP6 VEID inh: 1; ARFGAP1 inh: 2; TDP2 inh: 14; ASAP1 GAP inh: 6; LEDGF integ inh: 2

How did Oc1ccc(/C=C/c2cc(O)cc(O)c2)cc1 do in these assays?
CASP6 VEID inh: 6; ARFGAP1 inh: 3; TDP2 inh: -4; ASAP1 GAP inh: 9; LEDGF integ inh: 2

Results for O=C(Nc1cccc(-c2ccccc2)c1)N1CCN(C(=O)Nc2cccc(-c3ccccc3)c2)CC1 ?
CASP6 VEID inh: 39*; ARFGAP1 inh: -5; TDP2 inh: -13; ASAP1 GAP inh: 9; LEDGF integ inh: -2

What do the screens show for `CCOC(=O)c1ccc(N2N=C(C)/C(=C/C=C/c3ccco3)C2=O)cc1`?
ARFGAP1 inh: -8; TDP2 inh: 4; ASAP1 GAP inh: 10; LEDGF integ inh: 10

How did CCC(CO)Oc1cc(NC(=O)c2ccc(F)cc2)c2ncn(C(C)C)c2c1 (stereo unspecified) do in these assays?
CASP6 VEID inh: -1; ARFGAP1 inh: 13; TDP2 inh: -7; ASAP1 GAP inh: 19; LEDGF integ inh: -1

Results for COc1ccc(Cl)cc1NC(=O)CC1S/C(=N/N=C2CCCCCC2)NC1=O (stereo unspecified) ?
CASP6 VEID inh: 12; ARFGAP1 inh: 8; TDP2 inh: -7; ASAP1 GAP inh: 11; LEDGF integ inh: 0

How did O=C(COC(=O)/C=C/c1cccc(Br)c1)NC1CC1 do in these assays?
CASP6 VEID inh: -2; ARFGAP1 inh: 8; TDP2 inh: -2; ASAP1 GAP inh: 19; LEDGF integ inh: 3

Results for COc1ccc(CNS(=O)(=O)c2ccc(-c3cc(C)no3)cc2)cc1 ?
CASP6 VEID inh: -3; ARFGAP1 inh: -7; TDP2 inh: 10; ASAP1 GAP inh: 12; LEDGF integ inh: 0

What do the screens show for `CCCN1CCCC[C@H]1C(=O)Nc1c(C)cccc1C`?
CASP6 VEID inh: -5; ARFGAP1 inh: -2; TDP2 inh: 5; ASAP1 GAP inh: 4; LEDGF integ inh: 0

Results for O=C(O)c1ccc(NS(=O)(=O)/C=C/c2ccccc2)cc1O ?
CASP6 VEID inh: 44*; ARFGAP1 inh: 14; TDP2 inh: 1; ASAP1 GAP inh: 10; LEDGF integ inh: 4

Results for O=C1NN(c2ccccc2)C(=O)/C1=C/c1ccc(Sc2ccc(Cl)cc2)o1 ?
CASP6 VEID inh: 40*; ARFGAP1 inh: -6; TDP2 inh: 2; ASAP1 GAP inh: 12; LEDGF integ inh: -4
